Compound activity from PubChem BioAssay.
NR3A LBD binder = binders of NR3A ligand-binding domain, primary screen, biophysical, differential scanning fluorimetry, uHTS. Glutamate receptor ionotropic, NMDA 3A (GRIN3A) ligand-binding domain. NR3A LBD differential scanning fluorimetry, Tm shift; 0% = protein alone, 100% = glycine-bound protein. Tm shift relative to glycine control, % at 25 µM. 2.5% of 340,000 active. AID 1259313, 2017;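 active = melting temperature shift of at least 10% of the positive control shift, at one fixed dose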
UPR XBP1 act = activators of adaptive XBP1 UPR arm, primary screen, cell-based, CHO-XBP1 luciferase reporter, luminescence, uHTS. activation, % at 20 µM. IRE1-XBP1 UPR activation; percent of tunicamycin response, DMSO as zero. 0.33% of 330,000 active;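 active = versus positive control, 20 µM dose yields 30% or more activation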;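 note: 100% = tunicamycin at 10 µg/mL and 0% = DMSO only wells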
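Test system: CHO-XBP1 luciferase reporter cells | Buffer or medium: Serum-containing F12 medium, 10% FBS | Schedule: 6 h compound exposure at 37 °C, 5% CO2 | Detection: Steady-Glo luciferase glow luminescence, 10 min after reagent addition | Read-out basis: Activation, % of tunicamycin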
MPTP inh = mitochondrial permeability transition pore inhibitors, primary screen, biochemical, isolated mouse mitochondria, absorbance; 1.4% of 360,000 active; inhibition, % at 10 µM; AID 602449, 2012; Ca2+ swelling absorbance, 30 min;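 active = inhibition of 50% or more, scaled per plate between neutral and stimulator controls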;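 note: 0% = DMSO wells given calcium and 100% = 1 mM EGTA wells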
UPR CHOP act = activators of apoptotic CHOP UPR arm, primary screen, cell-based, CHO-CHOP luciferase reporter, luminescence, uHTS; UPR activation; percent of tunicamycin response over DMSO baseline; activation, % at 10 µM; 0.34% of 330,000 active; AID 449763, 2010;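 active = at 10 µM dose, activation of 40% or more, normalized to positive control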;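 note: 100% = tunicamycin at 10 µg/mL and 0% = DMSO alone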
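measured by = luciferase luminescence | assay system = CHO-CHOP cells, stable luciferase reporter of PERK-eIF2a-CHOP signalling | amount = 500 reporter cells seeded per well | timing = 6 h compound exposure at 37 °C after overnight seeding | controls = positive tunicamycin 10 µg/mL, negative DMSO alone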
CHOP inh = inhibitors of CHOP promoter induction, primary screen, cell-based, unfolded protein response, luciferase reporter | CHO-K1 CHOP-promoter luciferase, tunicamycin-induced, 15-18 h | inhibition, % at 10 µM | 3.8% of 220,000 active | AID 2732, 2010;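 active = compounds that reduced the stress-induced luciferase reporter signal by more than about 70% of percent inhibition, limit read from the data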;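 note: 0% = tunicamycin plus vehicle and 100% = wells without tunicamycin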
aDG glyco up = activators of alpha-DG glycosylation, primary screen, uHTS, Pro5-aDG cells, AlphaScreen; alpha-DG glycosylation AlphaScreen (IIH6); 0% Pro5, 100% B10-LARGE cell signal; activation, % at 10 µM; 0.22% of 360,000 active;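 active = activation of at least 8% versus controls, or a plate z-score of at least 8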;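 note: Pro5 are CHO cells carrying HIG-tagged alpha-DG that lacks glycosylation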
aDG glyco conf = alpha-DG glycosylation enhancers, retest, confirmation, single concentration, Pro5-aDG cells; shares compounds with aDG glyco up; IIH6 AlphaLISA; scaled to LARGE-overexpressing B10 cells as 100%; activation, % at 10 µM (by protocol); 17% of 600 active;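 active = activation of at least 7% in one or more replicates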;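 note: cells exposed to compound for two days before detection; 0% = DMSO-treated Pro5 cells and 100% = DMSO-treated B10-LARGE cells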
Numbers without * were called inactive; nt = not tested or not shown. A selection: hits, their analogues and other compounds. The true share with any hit is near 5.6%.

SMILES	NR3A LBD binder	UPR XBP1 act	MPTP inh	UPR CHOP act	CHOP inh	aDG glyco up	aDG glyco conf
CC(N=c1ccccn1C(=O)Nc1ccc(F)cc1)c1ccco1 (stereo unspecified)	0.6	0.9	4.1	1.0	18.7	-0.1	nt
CCOc1cc(C)nc(N2CCC(C(=O)NCC3CCCO3)CC2)n1 (stereo unspecified)	2.8	nt	-1.2	nt	nt	-0.1	nt
O=C(Nc1ccnn1C1CCN(Cc2cccc(OCCO)c2)CC1)C1CC1	-2.4	-3.4	-0.9	0.4	nt	6.0*	-0.7
Nc1nc(-c2c[nH]c3ccccc23)cs1	-2.8	0.7	-3.2	1.4	-14.7	9.1*	1.8
Cc1cccc2nc(-c3cccc(NC(=O)c4ccc(Cl)cc4)c3)cn12	-3.9	4.2	-0.7	-0.3	37.5	6.5*	0.5
COc1ccc(CN2CCC(Oc3cc(C(=O)NC4CC4)ccc3OC)CC2)c(O)c1	-0.1	-8.0	-0.2	2.2	nt	-0.4	nt
c1ccc2c(Cn3ccnc3)cccc2c1	0.7	0.2	0.0	2.2	nt	-0.1	nt
Cc1ccc(N(CC(=O)NC(C)c2ccccc2)S(=O)(=O)c2c(C)n[nH]c2C)cc1 (stereo unspecified)	-2.6	-1.5	-0.6	1.7	nt	5.6*	0.2
CCCCC1CCC(c2ccc(C(N)=O)cc2)CC1 (stereo unspecified)	-1.4	-0.3	-0.2	-1.4	11.0	0.0	nt
CCCc1cc(=O)[nH]c(SCC(=O)c2cc(C)n(CC(F)(F)F)c2C)n1	-1.6	-0.1	2.3	-1.3	17.6	0.0	nt
Nc1ccccc1Sc1ccccc1[N+](=O)[O-]	-1.0	0.6	0.5	-0.2	26.8	-0.2	nt
Fc1ccc(/C=N/NC(=S)Nc2ccc(Cl)cc2Cl)cc1	-0.9	4.6	7.2	1.4	16.5	0.0	nt
O=C1C(Sc2ccccc2)=C[C@@]2(O)CC[C@@H](O)[C@]1(Sc1ccccc1)[C@H]2O	nt	nt	-1.1	nt	nt	0.0	nt
Cc1nn(C)cc1C1C2=C(CC(C)(C)CC2=O)N(c2ccccc2)C2=C1C(=O)CC(C)(C)C2	0.0	-1.3	-0.6	0.8	-16.7	4.2*	-0.8
O=C(C(Cl)Cl)N1CCN(Cc2ccccc2)CC1	-0.6	-3.7	-0.8	16.5	25.3	-0.2	nt
CCOC(=O)c1sc2nc3c(SCCC#N)cc(C(=O)c4cc(F)ccc4O)cn3c(=O)c2c1C	5.7	-2.0	5.9	-0.4	22.9	-0.6	nt
Cc1cc(CNC(=O)COc2cc(F)ccc2[N+](=O)[O-])c2ccccc2n1	-1.1	-1.1	8.9	-0.9	24.2	8.2*	-0.6
C/C(=N\Nc1ccc(S(=O)(=O)N2CCCCC2)cn1)c1cccc(Br)c1	-7.5	1.2	-1.1	2.2	nt	0.1	nt
CN1CCN(c2ccc(S(=O)(=O)N3CCCCC3)cc2NC(=O)/C=C/c2ccc(OC(F)F)cc2)CC1	-4.7	0.2	-0.7	3.5	nt	7.5*	17.3*
COc1cc(N)c2ncsc2c1	0.5	nt	0.0	nt	nt	9.7*	0.9
Cc1nn(C)c(C)c1/C=C/C(=O)c1ccc(Cl)cc1Cl	0.7	-3.6	12.5	-0.6	43.1	8.4*	1.7
NC(=S)N/N=C/c1coc2c(ccc3ccccc32)c1=O	9.5	nt	0.1	nt	-3.9	9.0*	0.4
Cc1cc2ccccc2n1CCNC(=O)C1CC1	2.2	1.0	2.7	-0.1	nt	7.8*	-0.1
COc1ccc(-c2cc(-c3ccc(F)cc3)nc(N3CCN(C)CC3)n2)cc1	1.9	13.9	-7.3	13.7	86.7*	15.0*	-0.1
COC(=O)C1=C(C)NC(=S)NC1c1ccc(OC(=O)c2ccco2)cc1 (stereo unspecified)	0.6	-0.3	-4.8	-0.7	41.2	5.3*	1.5
